Source: PubChem (several laboratories)
Compounds with a hit are over-represented: about 3.4% of the library has one in this group of screens.
UCH37 inh: human UCH37 deubiquitinating enzyme inhibition | inhibition, % (no concentration beside the values) | hit rate 0.33% among 330,000 | purified proteasome/UCH37, Ub-AMC cleavage fluorescence;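 active means mean inhibition over replicate wells above about 20%, limit read from the data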;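 further: 0% = compound-free wells with enzyme and 100% = wells lacking proteasome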
Target sequence (Q9Y5K5 whole entry, looked up): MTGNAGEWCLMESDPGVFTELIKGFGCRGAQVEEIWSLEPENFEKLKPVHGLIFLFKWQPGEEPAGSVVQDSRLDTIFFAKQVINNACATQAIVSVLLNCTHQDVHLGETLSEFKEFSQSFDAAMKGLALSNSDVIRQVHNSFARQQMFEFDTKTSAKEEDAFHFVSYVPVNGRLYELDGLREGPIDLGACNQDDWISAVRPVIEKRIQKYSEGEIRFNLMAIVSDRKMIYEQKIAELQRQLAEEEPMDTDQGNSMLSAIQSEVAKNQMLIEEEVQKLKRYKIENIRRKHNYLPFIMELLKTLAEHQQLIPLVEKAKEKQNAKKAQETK
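Test system – human UCH37 enzyme supplied as purified proteasome complex · Incubation – 30 min preincubation with enzyme, 25 min cleavage at room temperature · Detection – AMC fluorescence from Ub-AMC cleavage, excitation 355 nm, emission 460 nm · Benchmarks – no-proteasome wells (full inhibition) and compound-free wells (no inhibition)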
APOBEC3G inh: blocks human APOBEC3G single-stranded DNA deamination; Q9HC16; recombinant A3G, ssDNA deamination FAM/TAMRA fluorescence; inhibition, % at 20 µM; hit rate 0.28% among 330,000; AID 493012;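 active means inhibition of at least 40% at 20 µM, with no more than 30% in the related APOBEC3A deaminase screen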;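 further: plate controls were DMSO wells with A3G for no effect and wells lacking A3G enzyme for full effect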
PolyA inhibitor: inhibitors of polyadenylation in S. cerevisiae. S. cerevisiae SKY197-pL101 polyadenylation reporter, beta-gal luminescence; efflux-impaired pdr1/pdr3 knockout yeast; score 100 = 6 SD above DMSO. hit rate 0.02% among 300,000. activity score, % at 12 µM. AID 1875;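 active means lowest replicate activity score at least 50, where 100 means six control SD above control mean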;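 further: yeast exposed to compound for 9 h at 30 °C; higher score means more reporter readthrough which indicates perturbed polyadenylation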
AHR activator: activates the human aryl hydrocarbon receptor; activation, % at 5 µM; P35869; AHR-responsive luciferase reporter cells, luminescence; hit rate 2.5% among 320,000; in the data active means activation above about 47%;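 further: 0% = vehicle wells and 100% = reference agonist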
Arrestin-AP2 inh: inhibitors of human beta-arrestin and AP2 interaction; FITC-arrestin peptide / GST-AP2 beads, flow cytometry; AP2 beta2 appendage carries R879A mutation; inhibition, % at 10 µM; hit rate 0.31% among 340,000;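 active means inhibition above a set limit, near 3 SD of compounds lacking own fluorescence, cut at about 54% in these data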;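 further: plate controls were DMSO wells for no effect and 5 µM unlabelled arrestin peptide for full effect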
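System: GST-tagged AP2 beta2-adaptin appendage (R879A) on 4 µm glutathione beads / Reagent: FITC-arrestin peptide, 50 nM / Detection: HyperCyt-sampled flow cytometry, FL1 channel, ex 488/em 535 nm / Timing: 12 min plus 1 h, RT / Buffer or medium: PBS plus Tween 20 (0.05%) and BSA (0.1%)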
APOBEC3A inh: blocks human APOBEC3A ssDNA deamination; P31941; recombinant A3A, FAM/TAMRA ssDNA deamination fluorescence; inhibition, % at 20 µM; hit rate 0.41% among 330,000; AID 493011;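 active means at least 40% inhibition at 20 µM here, with at most 30% in a related deaminase screen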;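 further: plate controls were A3A with DMSO for no effect and wells lacking A3A enzyme for full effect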
Target sequence (P31941 whole entry, looked up): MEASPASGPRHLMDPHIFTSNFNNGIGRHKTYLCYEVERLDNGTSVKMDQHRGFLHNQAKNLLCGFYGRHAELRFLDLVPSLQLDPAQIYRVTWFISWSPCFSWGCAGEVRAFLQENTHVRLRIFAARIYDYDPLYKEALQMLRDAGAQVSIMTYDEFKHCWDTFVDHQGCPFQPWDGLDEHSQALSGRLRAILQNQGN
* marks the source's active call; other numbers are inactive results; / = no result shown.

SMILES | UCH37 inh | APOBEC3G inh | PolyA inhibitor | AHR activator | Arrestin-AP2 inh | APOBEC3A inh
COc1ccc2c(c1)c(C(=O)CN1CCC3(CC1)OCCO3)c(C)n2C | 27.4* | -2.1 | 1.7 | 9.8 | 12.9 | 1.2
CCOc1c(Cl)cc(C=NO)cc1OC | 5.4 | / | / | / | / | /
S=c1nc(-c2ccccc2)[nH]n1-c1ccccc1 | -1.2 | / | -6.6 | 108.2* | 7.8 | /
CC1CCc2nc(NC(=O)CCSc3ccccc3)sc2C1 (stereo not drawn) | 1.4 | -7.7 | -12.0 | -1.1 | 5.9 | -4.1
Cc1nn2c(NCCCn3ccnc3)cc(C(C)C)nc2c1-c1ccccc1 | -20.3 | -2.7 | 9.3 | 47.6* | 18.6 | -1.8
CCCN(CCC)CCNC(=O)c1cc2c(-c3ccc(Cl)cc3)nn(C)c2s1 | -102.1 | 1.1 | 8.2 | 39.3 | 8.0 | 3.4
Nc1cc(C(F)(F)F)ccc1NCCc1ccccn1 | -0.5 | -6.6 | -7.9 | 63.6* | -0.8 | -12.3
Nc1cccnc1Sc1cc(Cl)c(Cl)cc1Cl | 6.1 | -1.5 | -9.3 | 59.5* | -6.2 | -1.7
CCCCNC(=O)Nc1ccc(Br)cn1 | -5.3 | 0.6 | 3.2 | 51.8* | -0.9 | 6.4
Cc1nn(-c2ccccc2)c(C)c1C=NNS(=O)(=O)c1ccc(Cl)cc1 | 4.1 | / | / | / | / | /
COc1ccc(OC)c(NC(=O)c2cccnc2)c1 | 3.2 | 3.1 | 25.1 | 6.8 | -19.9 | -1.1
COc1cccc(Nc2ncnc3c2cnn3-c2cccc(C)c2)c1 | -8.7 | -4.0 | -20.4 | -6.5 | 4.5 | 1.8
O=C(Oc1ccc(Br)cc1C(=O)/C=C/c1ccccc1F)c1ccco1 | 1.8 | -3.0 | -21.3 | 56.5* | -10.3 | 1.0
CC(=O)c1cnc2cc(-c3cccc(Br)c3)nn2c1C | -1.9 | -2.8 | -14.7 | 24.8 | 5.6 | 5.4
COc1ccc(OC)c(-c2nc(CN3CCN(C(=O)c4ccco4)CC3)c(C)o2)c1 | -20.0 | 0.3 | -6.5 | 2.0 | -9.3 | 0.3
C/C(O)=C(\N=Nc1cc(C)ccc1O)C(N)=O | 7.6 | -5.1 | -22.8 | 51.5* | -9.5 | -4.5
O=C(NN=Cc1cccs1)C(=O)N1CCCC1 | 5.5 | / | / | / | / | /
CCC(C)Nc1nc(-c2ccc3c(c2)NC(=O)CO3)cs1 (stereo not drawn) | -2.1 | -5.1 | 3.1 | 62.7* | 6.6 | -3.6
C=CCCC(=O)Nc1nc(C)c(-c2csc(Nc3cc(Cl)ccc3OC)n2)s1 | -2.8 | 0.2 | 21.2 | 72.0* | -5.7 | 8.5
CCOc1cc(/C=N/NC(=O)Cc2ccc(C(F)(F)F)cc2[N+](=O)[O-])c(Br)cc1OC | / | -0.4 | 22.1 | 4.1 | 17.8 | 1.4
Cc1cccc(C(=O)Oc2ccc(C=NNC(=O)c3cc(O)cc(O)c3)cc2)c1 | 4.2 | / | / | / | / | /
COc1ccc(OCc2nc(N)nc(Nc3ccccc3)n2)cc1 | 5.1 | -7.7 | -3.1 | 46.5 | 8.6 | -5.5
O=C(O)CC/C(=N\Nc1ccc(Cl)cc1)c1cccs1 | / | -11.1 | 9.4 | 61.2* | -11.1 | -0.3
O=c1c(Cc2c(F)cccc2Cl)c(O)ccn1Cc1ccc(F)cc1 | 2.8 | -13.4 | -25.3 | 0.4 | 12.2 | -6.1
CCCNC(=O)C(Cc1cccc(Cl)c1)NC(=O)c1ccc(C#N)cc1 (stereo not drawn) | 26.9* | -6.5 | / | -1.2 | -5.0 | 0.1
SMILES | UCH37 inh | APOBEC3G inh | PolyA inhibitor | AHR activator | Arrestin-AP2 inh | APOBEC3A inh
CC(=NNC(=O)c1sccc1C)c1cccnc1 | 5.4 | / | / | / | / | /
CCOc1ccc(NC(=O)COC(=O)c2cc([N+](=O)[O-])ccc2N2CCOCC2)cc1 | 7.0 | -0.5 | -5.8 | 6.4 | 7.5 | 3.3
O=c1c(=Cc2cccc(O)c2)sc2nc(-c3ccccc3)c(-c3ccccc3)n12 | 5.3 | / | / | / | / | /
CC(C)OC(=O)c1cccnc1SCc1cc(=O)n2ccccc2n1 | -9.8 | 2.4 | -8.8 | 54.6* | 7.5 | 3.1
O=C(COC(=O)c1ccc([N+](=O)[O-])o1)NCCCc1ccccc1 | 20.1* | -5.8 | / | -0.2 | 8.5 | -2.2
COc1ccc(NC(=O)c2cccc3ccccc23)cc1 | / | -4.8 | -22.5 | 51.6* | -1.2 | -5.6
COc1cc(C(=O)NC(=S)Nc2nccs2)cc(OC)c1OC | 3.4 | -1.6 | -2.8 | 78.8* | 5.7 | -0.2
CC1(C)CC(=O)CC(=NNC(=O)C2CC23CCC3)C1 (stereo not drawn) | -0.3 | / | / | / | / | /
CCOc1ccc(NC(=O)c2cc([N+](=O)[O-])ccc2N2CCOCC2)cc1 | / | -12.3 | 8.7 | 74.2* | 6.1 | -1.1
CCCCOC(=O)c1cc(-c2ccc(C=Nn3cnnc3)o2)ccc1Cl | -90.7 | / | / | / | / | /
CCOC(=O)c1c(C)nc(-c2ccccc2)nc1NC(=O)CC | 0.3 | -4.5 | 0.9 | 47.1* | 16.1 | -2.1
COc1ccc(Cl)cc1Nc1nc(-c2sc(NC(=O)c3ccccc3)nc2C)cs1 | / | 3.0 | 0.1 | 95.0* | / | 1.4
Fc1cccc(CNc2ncnc3cc(Cl)ccc23)c1F | -1.1 | -11.4 | -11.4 | 48.5* | -8.7 | -5.1
CCCC=NNC(=O)c1[nH]c2c([N+](=O)[O-])cccc2c1C | 1.8 | / | / | / | / | /
Cc1cc[n+](-c2[nH]c(=O)sc2/C=N/NC([S-])=Nc2ccccc2)cc1 | / | -8.6 | -21.7 | 34.9 | 3.1 | -0.3
Cc1ccc(NC(=O)c2ccccc2NC(=O)c2cccnc2)cc1 | -1.3 | -2.9 | 17.6 | -0.7 | 9.4 | -7.7
Cc1cccc(NC(=O)CC2Nc3cccc4cccc(c34)NC2=O)c1 (stereo not drawn) | -11.0 | -3.3 | 2.5 | 74.7* | 46.5 | 3.1
O=C(NNC(=O)c1ccccc1[N+](=O)[O-])c1ccccc1[N+](=O)[O-] | 2.8 | 3.1 | / | -2.8 | 38.8 | 4.2
CCOC(=O)c1[nH]c2ccccc2c1NC(=S)Nc1ccccc1 | 2.7 | -10.4 | 7.5 | 49.4* | -6.4 | 4.2
O=C(COC(=O)c1ccc([N+](=O)[O-])o1)NCc1ccc(F)cc1 | 24.6* | -7.4 | / | 0.0 | 23.9 | -3.2
COc1ccc(C=NNC(=O)c2cccnc2)cc1COc1ccc(NC(C)=O)cc1 | 5.0 | / | / | / | / | /
CCOc1ccc(N2CC(=O)N/C2=N\c2nc(C)cc(C)n2)cc1 | -0.2 | 7.1 | 0.4 | 50.1* | 2.2 | 4.4
CC(Oc1cc(Cl)ccc1Cl)C(=O)NN=Cc1ccnn1C (stereo not drawn) | 2.0 | / | / | / | / | /
CC(C)c1c(C(=O)NN=Cc2ccccc2C(=O)O)nnn1-c1nonc1N | 7.4 | / | / | / | / | /
Cc1cc(C)cc(N=c2c([N+](=O)[O-])nn(-c3cccc(Cl)c3)n2O)c1 | 4.2 | -4.2 | -31.2 | 69.2* | 2.7 | 1.2
COc1ccccc1C(=O)Nc1cccc(N(C)S(C)(=O)=O)c1 | 3.9 | -6.2 | -13.0 | 50.7* | -6.9 | -0.3
NC(=O)c1ccc(N=C2C(=O)Nc3ccc([N+](=O)[O-])cc32)cc1 | 84.4* | -8.2 | 7.1 | 2.7 | 4.1 | -3.1
Nc1nnnn1N=Cc1ccccc1OCc1ccccc1 | -2.7 | / | / | / | / | /
